Results: ChEMBL document CHEMBL1147862, “Studies on synthesis and pharmacological activities of 3,6-disubstituted-1,2,4-triazolo[3,4-b]-1,3,4-thiadiazoles and their dihydro analogues” (2007)

Assays:
Type in all cases: functional
[1] = test system: Mus musculus; test: Analgesic activity in Swiss mouse assessed as increase in reaction time at 20 mg/kg, po after 30 mins by Eddy's hot plate technique
How it was run: (§1)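 Swiss mice of either sex, 25–35 g, placed one at a time on a hot plate held at 55 °C. End point is paw licking or jumping, whichever comes first, with a 15 s cut-off to avoid paw injury. Reaction time is recorded and reported as percent increase in reaction time.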

[2] = test system: Candida albicans; test: Antifungal activity against Candida albicans at 10 ug/ml by paper disc method; conditions: read-out: IZ
[3] = test system: Pseudomonas aeruginosa; test: Antibacterial activity against Pseudomonas aeruginosa at 20 ug/ml by agar plate diffusion technique; conditions: read-out: IZ
[4] = test system: Bacillus subtilis; test: Antibacterial activity against Bacillus subtilis at 10 ug/ml by agar plate diffusion technique; conditions: read-out: IZ
[5] = test system: Bacillus subtilis; test: Antibacterial activity against Bacillus subtilis at 20 ug/ml by agar plate diffusion technique; conditions: read-out: IZ
[6] = test system: Candida albicans; test: Antifungal activity against Candida albicans at 30 ug/ml by paper disc method; conditions: read-out: IZ
[7] = test system: Candida albicans; test: Antifungal activity against Candida albicans at 20 ug/ml by paper disc method; conditions: read-out: IZ
[8] = test system: Aspergillus niger; test: Antifungal activity against Aspergillus niger at 30 ug/ml by paper disc method; conditions: read-out: IZ
[9] = test system: Rattus norvegicus; test: Antiinflammatory activity in Wistar Albino rat assessed as inhibition of carrageenan-induced paw oedema at 20 mg/kg after 2 hrs relative to control
How it was run: (§2)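 Wistar albino rats, 150–200 g, six per group, dosed orally with a 20 mg/kg suspension; control gets 0.1 ml 1% gum acacia. After 30 min, 0.1 ml 1% carrageenan in saline is injected subplantar into the right hind paw. Paw volume is read by plethysmograph at 0–4 h. Inhibition = 100(1 − Vtest/Vcontrol) on mean volume increase.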

[10] = test system: Rattus norvegicus; test: Antiinflammatory activity in Wistar Albino rat assessed as inhibition of carrageenan-induced paw oedema at 20 mg/kg after 3 hrs relative to control; how it was run: as §2
[11] = test system: Escherichia coli; test: Antibacterial activity against Escherichia coli at 20 ug/ml by agar plate diffusion technique; conditions: read-out: IZ
[12] = test system: Staphylococcus aureus; test: Antibacterial activity against Staphylococcus aureus at 20 ug/ml by agar plate diffusion technique; conditions: read-out: IZ
[13] = test system: Escherichia coli; test: Antibacterial activity against Escherichia coli at 30 ug/ml by agar plate diffusion technique; conditions: read-out: IZ
[14] = test system: Bacillus subtilis; test: Antibacterial activity against Bacillus subtilis at 30 ug/ml by agar plate diffusion technique; conditions: read-out: IZ
[15] = test system: Aspergillus niger; test: Antifungal activity against Aspergillus niger at 10 ug/ml by paper disc method; conditions: read-out: IZ
[16] = test system: Pseudomonas aeruginosa; test: Antibacterial activity against Pseudomonas aeruginosa at 30 ug/ml by agar plate diffusion technique; conditions: read-out: IZ
[17] = test system: Pseudomonas aeruginosa; test: Antibacterial activity against Pseudomonas aeruginosa at 10 ug/ml by agar plate diffusion technique; conditions: read-out: IZ
[18] = test system: Mus musculus; test: Analgesic activity in Swiss mouse assessed as increase in reaction time at 20 mg/kg, po after 90 mins by Eddy's hot plate technique; how it was run: as §1
[19] = test system: Escherichia coli; test: Antibacterial activity against Escherichia coli at 10 ug/ml by agar plate diffusion technique; conditions: read-out: IZ
[20] = test system: Mus musculus; test: Analgesic activity in Swiss mouse assessed as increase in reaction time at 20 mg/kg, po after 60 mins by Eddy's hot plate technique; how it was run: as §1
[21] = test system: Staphylococcus aureus; test: Antibacterial activity against Staphylococcus aureus at 10 ug/ml by agar plate diffusion technique; conditions: read-out: IZ
[22] = test system: Rattus norvegicus; test: Antiinflammatory activity in Wistar Albino rat assessed as inhibition of carrageenan-induced paw oedema at 20 mg/kg after 4 hrs relative to control; how it was run: as §2
[23] = test system: Rattus norvegicus; test: Antiinflammatory activity in Wistar Albino rat assessed as inhibition of carrageenan-induced paw oedema at 20 mg/kg after 1 hr relative to control; how it was run: as §2
[24] = test system: Staphylococcus aureus; test: Antibacterial activity against Staphylococcus aureus at 30 ug/ml by agar plate diffusion technique; conditions: read-out: IZ
[25] = test system: Aspergillus niger; test: Antifungal activity against Aspergillus niger at 20 ug/ml by paper disc method; conditions: read-out: IZ

| Structure (SMILES) | Activity [1] | zone of inhibition at 10 µg/mL [2] | zone of inhibition at 20 µg/mL [3] | zone of inhibition at 10 µg/mL [4] | zone of inhibition at 20 µg/mL [5] | zone of inhibition at 30 µg/mL [6] | zone of inhibition at 20 µg/mL [7] | zone of inhibition at 30 µg/mL [8] | inhibition in vivo at 20 mg/kg [9] | inhibition in vivo at 20 mg/kg [10] | zone of inhibition at 20 µg/mL [11] | zone of inhibition at 20 µg/mL [12] | zone of inhibition at 30 µg/mL [13] | zone of inhibition at 30 µg/mL [14] | zone of inhibition at 10 µg/mL [15] | zone of inhibition at 30 µg/mL [16] | zone of inhibition at 10 µg/mL [17] | Activity [18] | zone of inhibition at 10 µg/mL [19] | Activity [20] | other results |
| --- | --- | --- | --- | --- | --- | --- | --- | --- | --- | --- | --- | --- | --- | --- | --- | --- | --- | --- | --- | --- | --- |
| COc1ccc2[nH]c(C)c(Cc3nn4c(-c5ccoc5C)nnc4s3)c2c1 | 9.18% | 5.04 mm | 8.14 mm | 4.6 mm | 8.38 mm | 13.1 mm | 9.86 mm | 12.4 mm | 24.8% | 29.4% | 9.1 mm | 9.12 mm | 13.8 mm | 13.2 mm | 5.14 mm | 14.6 mm | 4.92 mm | 33.49% | 5.12 mm | 23.17% | zone of inhibition at 10 µg/mL [21]: 4.89 mm; inhibition in vivo at 20 mg/kg [22]: 31.2%; inhibition in vivo at 20 mg/kg [23]: 19.7%; zone of inhibition at 30 µg/mL [24]: 13.3 mm; zone of inhibition at 20 µg/mL [25]: 9.06 mm |
| COc1ccc(Cc2nnc3n2NC(c2ccc([N+](=O)[O-])o2)S3)cc1OC (stereo not given) | 2.83% | 5.43 mm | 7.88 mm | 4.92 mm | 8.49 mm | 14.8 mm | 10.9 mm | 14.3 mm | 17.6% | 21.4% | 10 mm | 8.37 mm | 15 mm | 13.5 mm | 5.21 mm | 13.1 mm | 4.42 mm | 22.66% | 5.16 mm | 10.3% | zone of inhibition at 10 µg/mL [21]: 5.1 mm; inhibition in vivo at 20 mg/kg [22]: 23.7%; inhibition in vivo at 20 mg/kg [23]: 14.5%; zone of inhibition at 30 µg/mL [24]: 14 mm; zone of inhibition at 20 µg/mL [25]: 9.64 mm |
| COc1ccc2[nH]cc(Cc3nn4c(-c5ccoc5C)nnc4s3)c2c1 | 13.84% | 5.62 mm | 9.62 mm | 5.82 mm | 9.61 mm | 13.5 mm | 10.8 mm | 13.1 mm | 20.1% | 26.1% | 9.35 mm | 9.1 mm | 14.2 mm | 14.2 mm | 5.06 mm | 14.5 mm | 5.36 mm | 31.86% | 5.16 mm | 24.76% | zone of inhibition at 10 µg/mL [21]: 4.85 mm; inhibition in vivo at 20 mg/kg [22]: 30.8%; inhibition in vivo at 20 mg/kg [23]: 16%; zone of inhibition at 30 µg/mL [24]: 13.3 mm; zone of inhibition at 20 µg/mL [25]: 9.8 mm |
| COc1ccc(Cc2nnc3sc(-c4ccnc(Cl)c4)nn23)cc1OC | 6.24% | 6.82 mm | 12.2 mm | 7.19 mm | 13.9 mm | 19.4 mm | 12.9 mm | 18.4 mm | 13.2% | 22.5% | 12.8 mm | 13.6 mm | 19.7 mm | 18.9 mm | 7.23 mm | 19.4 mm | 6.93 mm | 23.89% | 6.72 mm | 12.55% | zone of inhibition at 10 µg/mL [21]: 7.05 mm; inhibition in vivo at 20 mg/kg [22]: 24.2%; inhibition in vivo at 20 mg/kg [23]: 11.2%; zone of inhibition at 30 µg/mL [24]: 18.1 mm; zone of inhibition at 20 µg/mL [25]: 13 mm |
| COc1ccc(Cl)c(-c2nnc3sc(-c4ccnc5ccccc45)nn23)c1 | 7.69% | 6.48 mm | 13.3 mm | 7.68 mm | 13.1 mm | 18 mm | 13.9 mm | 19.1 mm | 14.3% | 18.6% | 14.5 mm | 13.2 mm | 18.8 mm | 18.8 mm | 6.4 mm | 18.7 mm | 7.82 mm | 23.84% | 8.28 mm | 17.24% | zone of inhibition at 10 µg/mL [21]: 7.21 mm; inhibition in vivo at 20 mg/kg [22]: 20.9%; inhibition in vivo at 20 mg/kg [23]: 11.1%; zone of inhibition at 30 µg/mL [24]: 18.1 mm; zone of inhibition at 20 µg/mL [25]: 12.8 mm |
| Cc1occc1-c1nnc2n1NC(c1ccc[nH]1)S2 (stereo not given) | 7.14% | 5.24 mm | 12.3 mm | 5.33 mm | 10.7 mm | 14.8 mm | 9.16 mm | 13.2 mm | 18.2% | 20.3% | 8.42 mm | 8.12 mm | 15.7 mm | 16.3 mm | 5.1 mm | 14.7 mm | 6.67 mm | 23% | 5.11 mm | 17.45% | zone of inhibition at 10 µg/mL [21]: 4.6 mm; inhibition in vivo at 20 mg/kg [22]: 22.7%; inhibition in vivo at 20 mg/kg [23]: 13.7%; zone of inhibition at 30 µg/mL [24]: 12.3 mm; zone of inhibition at 20 µg/mL [25]: 9.42 mm |
| COc1ccc(Cl)c(-c2nnc3sc(Cc4c[nH]c5ccc(OC)cc45)nn23)c1 | 13.69% | 5.44 mm | 9.18 mm | 4.76 mm | 8.79 mm | 11.2 mm | 9.2 mm | 12.2 mm | 14.4% | 21.4% | 8.39 mm | 8.52 mm | 13.2 mm | 13.2 mm | 5.38 mm | 12.8 mm | 4.83 mm | 31.48% | 5.1 mm | 23.76% | zone of inhibition at 10 µg/mL [21]: 4.58 mm; inhibition in vivo at 20 mg/kg [22]: 33.9%; inhibition in vivo at 20 mg/kg [23]: 6.1%; zone of inhibition at 30 µg/mL [24]: 13.7 mm; zone of inhibition at 20 µg/mL [25]: 10.1 mm |
| COc1ccc2[nH]c(C)c(Cc3nn4c(Cc5ccc(OC)c(OC)c5)nnc4s3)c2c1 | 19.23% | 4.62 mm | 7.42 mm | 4.07 mm | 7.21 mm | 12.1 mm | 8.02 mm | 10.8 mm | 16.2% | 21.4% | 7.42 mm | 8.08 mm | 12.4 mm | 12.3 mm | 4.9 mm | 12.6 mm | 4.04 mm | 29.04% | 4.48 mm | 27.82% | zone of inhibition at 10 µg/mL [21]: 4.06 mm; inhibition in vivo at 20 mg/kg [22]: 28.4%; inhibition in vivo at 20 mg/kg [23]: 10.5%; zone of inhibition at 30 µg/mL [24]: 12 mm; zone of inhibition at 20 µg/mL [25]: 7.58 mm |
